“Also recorded” adds a separate entry of the source. Read-outs that look alike come from different tables or passages of the source. Each block holds one compound with its values, some of them ahead of it.
Key:
[1] = cited from earlier work
[2] = format: in vivo, healthy Japanese men; settings: for Accumulation ratio (day 15/day 1) AUC0–168h / Accumulation ratio (day 15/day 1) Cmax / Accumulation ratio (day 15/day 1) Ctrough: geometric mean ratio (90% CI)
How it was run: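 Blood went into dipotassium-EDTA tubes, was spun 10 min at 1000–1300 g, and plasma was frozen at −20°C. Assay was online-extraction turbulent-flow LC, LLOQ 1.0 ng/mL. Accumulation was the day 15/day 1 geometric mean ratio, computed on the log scale with CIs. For the food comparison, 10 mg single doses were given after a ≥10-h fast or after a 411-kcal Japanese breakfast finished 10 min predose.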

[3] = Urine pharmacokinetics; format: in vivo, healthy Japanese men; settings: male, human, 50 mg
How it was run: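 After the 50 mg once-weekly dose on day 15, urine was collected predose (day 1) and at intervals up to 168 h. Tween 20 was added to 0.2% final and samples were stored at −20°C. The assay was LC online extraction, LLOQ 40 ng/mL. Amount excreted was the sum of concentration × volume per interval, fraction excreted was amount/dose, and renal clearance was amount/AUC0–168h.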

[4] = molecular target: T1, plasma DPP‐4 activity (Homo sapiens, UniProt P27487); test: Percent inhibition of plasma DPP-4 activity from baseline; format: in vivo, healthy Japanese men; settings: for DPP-4 percent inhibition from baseline, LS mean (95% CI) / DPP-4 percent inhibition, difference from placebo, difference in LS means (90% CI): 168 h post-dose
How it was run: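 Healthy men received 1–50 mg orally once weekly for 3 weeks. Blood was drawn predose and at set times on days 1 and 15; 4-h and 24-h samples preceded meals. EDTA plasma was incubated with glycyl-prolyl-paranitroanilide, and the absorbance rise at 390 nm was read from 4 to 14 min (LOQ 0.6 mOD/min). Inhibition was taken versus pretreatment and analysed by a log-scale mixed model (treatment, day, interaction; participant random).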

[5] = molecular target: T1, plasma DPP‐4 activity; format: in vivo, healthy Japanese men; settings: pharmacokinetic/pharmacodynamic Emax model
How it was run: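 For each participant, percent inhibition of plasma DPP-4 activity (chromogenic glycyl-prolyl-paranitroanilide substrate, 390 nm) was paired with plasma drug concentration after single oral doses. A population three-parameter Emax model (Emax, EC50, Hill slope) was fitted, and the 80% effective concentration was derived from it.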

[6] = Safety and tolerability assessments; format: in vivo, healthy Japanese men
How it was run: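 Part 1 used single doses of 5–100 mg and part 2 used 1–50 mg once weekly for 3 weeks, each with placebo. Adverse events were recorded throughout and rated for intensity, duration, severity, outcome and drug relationship. Vital signs, physical and neurological exams, 12-lead ECGs, laboratory tests and glucometer readings were taken predose, post-dose and post-study. Events were tabulated by dose, with change-from-baseline summaries.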

[7] = concentration range for 50 mg q.w. dosing; ref unpubl. data; cited from earlier work
[8] = no reference given; cited from earlier work
[9] = test system: OAT1; settings: no reference given; cited from earlier work
[10] = test system: OAT3; settings: no reference given; cited from earlier work
[11] = test system: OCT2; settings: no reference given; cited from earlier work
[12] = test system: active glucagon‐like peptide‐1; settings: healthy males; earlier study; cited from earlier work
[13] = multiple dose 1 mg q.w., day 15
[14] = multiple dose 10 mg q.w., day 15
[15] = multiple dose 25 mg q.w., day 15
[16] = multiple dose 50 mg q.w., day 15
[17] = single 5–100 mg and multiple 1–50 mg q.w. doses
[18] = single 5–100 mg and multiple 1–50 mg q.w. doses, listed as Omarigliptin

T1 sequence (P27487 39-766): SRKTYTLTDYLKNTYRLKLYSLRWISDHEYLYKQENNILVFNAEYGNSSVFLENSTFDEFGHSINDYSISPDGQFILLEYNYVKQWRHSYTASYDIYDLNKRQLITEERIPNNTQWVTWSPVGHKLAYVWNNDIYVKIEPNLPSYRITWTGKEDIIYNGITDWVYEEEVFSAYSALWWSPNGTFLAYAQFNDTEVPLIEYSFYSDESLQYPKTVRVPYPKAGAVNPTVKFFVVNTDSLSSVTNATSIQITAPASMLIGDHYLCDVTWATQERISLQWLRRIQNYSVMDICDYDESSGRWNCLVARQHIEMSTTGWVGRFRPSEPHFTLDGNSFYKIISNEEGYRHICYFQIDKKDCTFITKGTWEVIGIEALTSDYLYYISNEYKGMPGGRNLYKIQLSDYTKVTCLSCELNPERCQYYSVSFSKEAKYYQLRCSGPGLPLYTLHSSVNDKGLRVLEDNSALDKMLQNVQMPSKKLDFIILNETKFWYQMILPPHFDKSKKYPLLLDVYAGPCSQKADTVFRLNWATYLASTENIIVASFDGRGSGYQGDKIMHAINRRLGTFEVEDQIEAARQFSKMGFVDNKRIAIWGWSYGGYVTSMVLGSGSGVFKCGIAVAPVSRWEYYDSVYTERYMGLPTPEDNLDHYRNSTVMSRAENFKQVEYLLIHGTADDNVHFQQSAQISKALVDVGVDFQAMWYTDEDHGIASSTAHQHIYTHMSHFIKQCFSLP

Structure (SMILES): Cn1c(=O)cc(N2CCC[C@@H](N)C2)n(Cc2ccccc2C#N)c1=O [alogliptin]
renal clearance compared with typical glomerular filtration rates [1]: higher renal clearance than typical glomerular filtration rates

Accumulation ratio (day 15/day 1) AUC0–168h ([2]; 1 mg q.w. for 3 weeks): 1.35 (1.27–1.44)
Accumulation ratio (day 15/day 1) Cmax ([2]; 1 mg q.w. for 3 weeks): 1.36 (1.13–1.63)
Accumulation ratio (day 15/day 1) Ctrough ([2]; 1 mg q.w. for 3 weeks): 1.24 (1.06–1.44)
Accumulation ratio (day 15/day 1) AUC0–168h ([2]; 10 mg q.w. for 3 weeks): 1.09 (1.04–1.15)
Accumulation ratio (day 15/day 1) Cmax ([2]; 10 mg q.w. for 3 weeks): 1.18 (1.00–1.38)
Accumulation ratio (day 15/day 1) Ctrough ([2]; 10 mg q.w. for 3 weeks): 0.97 (0.86–1.10)
Accumulation ratio (day 15/day 1) AUC0–168h ([2]; 25 mg q.w. for 3 weeks): 1.05 (1.00–1.11)
Accumulation ratio (day 15/day 1) Cmax ([2]; 25 mg q.w. for 3 weeks): 0.87 (0.75–1.02)
Accumulation ratio (day 15/day 1) Ctrough ([2]; 25 mg q.w. for 3 weeks): 1.11 (0.98–1.26)
Accumulation ratio (day 15/day 1) AUC0–168h ([2]; 50 mg q.w. for 3 weeks): 1.03 (0.97–1.09)
Accumulation ratio (day 15/day 1) Cmax ([2]; 50 mg q.w. for 3 weeks): 1.21 (1.02–1.43)
Accumulation ratio (day 15/day 1) Ctrough ([2]; 50 mg q.w. for 3 weeks): 1.03 (0.90–1.18)
accumulation ratio (day 15/day 1) AUC0–168h, range ([2]; 1–50 mg q.w. for 3 weeks): 1.03–1.35
accumulation ratio (day 15/day 1) Cmax, range ([2]; 1–50 mg q.w. for 3 weeks): 0.87–1.36
accumulation ratio (day 15/day 1) trough plasma concentration, range ([2]; 1–50 mg q.w. for 3 weeks): 0.97–1.24
half-life ([2]; male, human, plasma, po, 10 mg, t½, single dose 10 mg, fed, geometric mean (%CV)): 89.5 h
dose proportionality of AUC0–168h and trough plasma concentration ([2]; multiple dose 1–50 mg q.w.): less than dose‐proportional
dose proportionality of Cmax ([2]; multiple dose 1–50 mg q.w.): dose‐proportional
time at which steady state was reached ([2]; multiple q.w. dosing, all doses tested): after the first dose
AUC0–168h geometric mean ratio (fed/fasted) ([2]; single dose 10 mg, GMR, 90% CI): 0.97 (0.90–1.03)
AUC0–∞ geometric mean ratio (fed/fasted) ([2]; single dose 10 mg, GMR, 90% CI): 1.03 (0.96–1.11)
C168h geometric mean ratio (fed/fasted) ([2]; single dose 10 mg, GMR, 90% CI): 1.13 (0.93–1.37)
Cmax geometric mean ratio (fed/fasted) ([2]; single dose 10 mg, GMR, 90% CI): 0.75 (0.65–0.86)
dose proportionality of AUC0–∞, AUC0–168h and Cmax ([2]; single dose 5–100 mg): approximately dose‐proportional
dose proportionality of C168h ([2]; single dose 5–100 mg): less than dose‐proportional
CL renal ([3]; urine and plasma, oral): 50 to 68 mL/min
CL renal ([3]; urine, po): 38.3 mL/min
percent inhibition of DPP‐4 activity from baseline at 168 h, range ([4]; 1–50 mg q.w., after 3 weeks dosing): 51.3–90.2%
DPP-4 percent inhibition from baseline, LS mean (95% CI) [4, 13]: 51.33 (29.67–66.32) %
DPP-4 percent inhibition, difference from placebo, difference in LS means (90% CI) [4, 13]: 42.48 (31.06–54.19) %
DPP-4 percent inhibition from baseline, LS mean (95% CI) [4, 14]: 83.26 (77.03–87.80) %
DPP-4 percent inhibition, difference from placebo, difference in LS means (90% CI) [4, 14]: 74.41 (65.73–83.59) %
DPP-4 percent inhibition from baseline, LS mean (95% CI) [4, 15]: 87.52 (83.55–90.53) %
DPP-4 percent inhibition, difference from placebo, difference in LS means (90% CI) [4, 15]: 78.67 (70.36–87.51) %
DPP-4 percent inhibition from baseline, LS mean (95% CI) [4, 16]: 90.23 (86.59–92.88) %
DPP-4 percent inhibition, difference from placebo, difference in LS means (90% CI) [4, 16]: 81.37 (73.30–90.00) %
DPP-4 percent inhibition from baseline, LS mean (95% CI) ([4]; single dose 5 mg): 79.20 (76.17–81.85) %
DPP-4 percent inhibition, difference from placebo, difference in LS means (90% CI) ([4]; single dose 5 mg): 87.89 (80.96–95.09) %
DPP-4 percent inhibition from baseline, LS mean (95% CI) ([4]; single dose 10 mg (fasted)): 77.39 (74.14–80.24) %
DPP-4 percent inhibition, difference from placebo, difference in LS means (90% CI) ([4]; single dose 10 mg (fasted)): 86.09 (79.05–93.38) %
DPP-4 percent inhibition from baseline, LS mean (95% CI) ([4]; single dose 10 mg (fed)): 73.90 (70.14–77.18) %
DPP-4 percent inhibition, difference from placebo, difference in LS means (90% CI) ([4]; single dose 10 mg (fed)): 82.59 (75.36–90.06) %
DPP-4 percent inhibition from baseline, LS mean (95% CI) ([4]; single dose 25 mg): 85.97 (83.66–87.95) %
DPP-4 percent inhibition, difference from placebo, difference in LS means (90% CI) ([4]; single dose 25 mg): 94.66 (88.11–101.49) %
DPP-4 percent inhibition from baseline, LS mean (95% CI) ([4]; single dose 50 mg): 86.76 (84.59–88.63) %
DPP-4 percent inhibition, difference from placebo, difference in LS means (90% CI) ([4]; single dose 50 mg): 95.45 (88.95–102.25) %
DPP-4 percent inhibition from baseline, LS mean (95% CI) ([4]; single dose 100 mg): 94.01 (93.03–94.85) %
DPP-4 percent inhibition, difference from placebo, difference in LS means (90% CI) ([4]; single dose 100 mg): 102.70 (96.60–109.11) %
inhibition from baseline of DPP‐4 activity maintained for 168 h ([4]; single and multiple q.w. administration at a dose of 25 mg or higher): Greater than 80%
Emax value [5]: 96.5 % inhibition
estimated 80% effective concentration [5]: 11.4 nmol
Structure (SMILES): CS(=O)(=O)n1cc2c(n1)CN([C@H]1CO[C@H](c3cc(F)ccc3F)[C@@H](N)C1)C2 [omarigliptin]
effect of food on pharmacokinetics ([2]; 10 mg single dose with Japanese standard breakfast): did not meaningfully alter the pharmacokinetics
drug‐related clinical adverse events after omarigliptin ([6]; part 1, single dosing): five
drug‐related adverse events ([6]; part 2, multiple dosing): Eight
total clinical adverse events ([6]; part 2, multiple dosing, nine participants): 13
adverse events of hypoglycemia [6, 17]: no adverse events of hypoglycemia
serious clinical or laboratory adverse events [6, 17]: no serious clinical or laboratory adverse events; also recorded: No deaths, serious adverse events or laboratory adverse events were reported
tolerability [6, 17]: well tolerated
adverse events of hypoglycemia [6, 18]: no hypoglycemia being reported
tolerability [6, 18]: generally well tolerated
changes from baseline in laboratory, vital signs, glucose monitoring or ECG parameters ([6]; whole study): no clinically significant, consistent treatment‐related or dose‐related changes from baseline
discontinuation because of an adverse event ([6]; whole study): no participants were discontinued
intensity of adverse events ([6]; whole study, all resolved by the end of the study): mild or moderate intensity
free fraction of omarigliptin in humans [7]: 56–76%
permeability [8]: high permeability
substrate of drug transporter OAT1 [9]: not a substrate
substrate of drug transporter OAT3 [10]: not a substrate
substrate of drug transporter OCT2 [11]: not a substrate
enhancement of post‐meal active glucagon‐like peptide‐1 [12]: approximately twofold

Structure (SMILES): N[C@@H](CC(=O)N1CCn2c(nnc2C(F)(F)F)C1)Cc1cc(F)c(F)cc1F [sitagliptin]
renal clearance compared with typical glomerular filtration rates [1]: higher renal clearance than typical glomerular filtration rates

Structure (SMILES): Cn1c(=O)cc(N2CCC[C@@H](N)C2)n(Cc2cc(F)ccc2C#N)c1=O [trelagliptin]
renal clearance compared with typical glomerular filtration rates [1]: higher renal clearance than typical glomerular filtration rates
